Screening results (PubChem BioAssay)
Only some compounds are listed: those with a hit (about 2% of all), similar ones and a draw of the others.
HNF4A DNA FP – change in binding of human HNF4A to DNA, primary screen, biochemical, fluorescence polarization, FITC-DNA | 1 h | activity change, % at 10 µM | Hepatocyte nuclear factor 4-alpha (Homo sapiens), P41235 | actives 0.3% (n = 360,000); in the data active means activity change above about 30%, passing the limit was not always enough
Rpn11 block – Rpn11 (PSMD14) deubiquitinase inhibitors, primary screen, biochemical, fluorescence polarization, uHTS; AID 588493, 2011; 26S proteasome non-ATPase regulatory subunit 14 (Homo sapiens), O00487; inhibition, % at 20 µM; actives 0.59% (n = 360,000); human 26S proteasome, Ub4-pepOG fluorescence polarization; 20S core pre-blocked with epoxomicin;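 active means inhibition at 20 µM, scaled to each plate's controls, above about 33%, limit read from the data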
SENP1 inh – human SENP1 catalytic domain inhibitors, primary screen, biochemical, FRET, uHTS; Sentrin-specific protease 1 (Homo sapiens), Q9P0U3; recombinant SENP1 catalytic domain, CyPet-SUMO1-YPet FRET cleavage; inhibition, % at 10 µM; actives 0.21% (n = 360,000); AID 624204, 2012;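 active means inhibition at least 30% at 10 µM, raw YFP signal under a set limit, fluorescence ratio 0.5 to 1.5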;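 further: 0% = enzyme with DMSO and 100% = no enzyme wells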
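system = hSENP1 catalytic domain, recombinant | reagent = SFCypet-SUMO1-SFYpet substrate at 25 nM | doses = one dose per compound, 10 µM, 0.5% DMSO | incubation = enzyme reaction for 50 min at room temperature, dark | measured by = FRET, CFP and YFP emission | controls = no-enzyme low, enzyme-DMSO high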
TPT1 inhibitor – Candida albicans TPT1 enzyme inhibitors, primary screen, biochemical, fluorescence polarization. inhibition, % at 5 µM. AID 1962, 2009. actives 0.81% (n = 300,000). tRNA 2'-phosphotransferase TPT1 (Candida albicans SC5314). recombinant caTPT1, FP RNA substrate dephosphorylation;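 active means inhibition above the mean of all tested compounds plus 3 SD, set per screening campaign, cut at about 24% in these data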;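 further: plate controls were DMSO alone for no effect and ferristatin control at 100 nM for full effect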
ATG4B inh – ATG4B protease inhibitors, primary screen, biochemical, fluorescence, uHTS | ATG4B cleavage of LC3-PLA2, NBD-HPC fluorescence, 1 h | inhibition, % at 8.33 µM | Cysteine protease ATG4B (Homo sapiens), Q9Y4P1 | actives 0.51% (n = 340,000)
CSN inh – inhibitors of CSN-mediated cullin deneddylation, primary screen, biochemical, fluorescence polarization, uHTS | actives 0.38% (n = 360,000) | COP9 signalosome complex subunit 5 (Homo sapiens), Q92905 | Purified CSN, SCF-Nedd8-OG deneddylation | inhibition, % at 12.5 µM | AID 651999, 2013;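 active means pattern-corrected inhibition above about 35%, with an unprinted fluorescence ratio check between 0.5 and 1.5, limit read from the data, passing the limit was not always enough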;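 further: 0% = enzyme with substrate and 100% = substrate without enzyme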
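Detection – fluorescence polarization · System – HEK293T-derived human Csn5 enzyme · Controls – substrate-only high control, full reaction low control · Timing – 90 min, room temperature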
TPT1 inh confirm – Candida albicans TPT1 inhibitors, confirmation, biochemical, fluorescence polarization, triplicate; shares compounds with TPT1 inhibitor; recombinant caTPT1, RNase T1 coupled; inhibition, % at 5 µM; actives 74% (n = 2,400); AID 2149, 2009;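 active means inhibition above the primary screen limit, the mean inhibition of all tested compounds plus 3 SD, cut at about 25% in these data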
RNase T1 inh – RNase T1 inhibitors, counter-screen for TPT1 inhibitor project, biochemical, fluorescence polarization; RNase T1 cleavage, 1536-well; inhibition, % at 5 µM; shares compounds with TPT1 inhibitor; actives 83% (n = 2,400);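 active means inhibition above the solvent-only control well mean plus 3 SD, limit set per screening run, cut at about 23% in these data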;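 further: plate controls were DMSO wells with enzyme for no effect and wells without RNase T1 for full effect; inhibitors block cleavage so intact labeled substrate keeps polarization high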
Target sequence (P00651 whole entry, looked up): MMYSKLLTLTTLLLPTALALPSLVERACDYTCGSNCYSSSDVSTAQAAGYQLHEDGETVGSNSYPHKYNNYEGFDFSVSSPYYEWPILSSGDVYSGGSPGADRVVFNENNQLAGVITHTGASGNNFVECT
Rpn11 confirm – Rpn11 (PSMD14) deubiquitinase inhibitors, confirmation, biochemical, fluorescence polarization, single concentration | shares compounds with Rpn11 block | purified human 26S proteasome, Ub4-pepOG fluorescence polarization; proteasome pretreated with epoxomicin | inhibition, % at 20 µM | actives 29% (n = 1,900) | AID 602318, 2012
MMP-2 counter-1 – MMP-2 enzyme inhibition, confirmation, counter-screen for RPN11 inhibitor project, biochemical, fluorescence, single concentration | shares compounds with Rpn11 block | recombinant MMP-2, FRET peptide cleavage fluorescence | inhibition, % at 20 µM | actives 4% (n = 1,900) | AID 602330, 2012;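 further: human MMP-2 activated beforehand with APMA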
Thrombin inh – bovine thrombin protease inhibition, confirmation, counter-screen for Rpn11 inhibitor project, biochemical, fluorescence polarization, single concentration. shares compounds with Rpn11 block. bovine thrombin cleavage of Ub4-pepOG. inhibition, % at 20 µM. actives 13% (n = 1,900). AID 602333, 2012;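 active means mean inhibition at least 40% at 20 µM, or signal 3 deviations below plate average, so some actives read negative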;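 further: plate controls were thrombin with DMSO for no effect and buffer wells lacking thrombin for full effect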
Target sequence (P00735 whole entry, looked up): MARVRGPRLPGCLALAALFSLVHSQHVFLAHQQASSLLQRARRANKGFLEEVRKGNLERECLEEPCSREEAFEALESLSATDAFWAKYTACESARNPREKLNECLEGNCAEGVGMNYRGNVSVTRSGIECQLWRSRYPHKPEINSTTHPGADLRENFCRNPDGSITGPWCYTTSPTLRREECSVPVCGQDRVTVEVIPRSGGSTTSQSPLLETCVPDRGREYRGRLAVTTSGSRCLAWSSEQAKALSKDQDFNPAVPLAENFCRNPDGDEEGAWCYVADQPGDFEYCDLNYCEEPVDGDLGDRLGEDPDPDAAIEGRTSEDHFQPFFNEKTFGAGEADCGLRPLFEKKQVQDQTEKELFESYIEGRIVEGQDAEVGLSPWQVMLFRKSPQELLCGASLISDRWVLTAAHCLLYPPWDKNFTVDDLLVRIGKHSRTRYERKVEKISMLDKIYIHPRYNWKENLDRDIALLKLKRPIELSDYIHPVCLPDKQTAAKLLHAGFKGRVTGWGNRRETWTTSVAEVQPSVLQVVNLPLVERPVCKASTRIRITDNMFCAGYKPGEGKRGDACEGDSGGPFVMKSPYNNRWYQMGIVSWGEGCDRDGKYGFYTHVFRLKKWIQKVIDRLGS
CSN deneddyl val – Csn5 deneddylation inhibitors, confirmation, biochemical, fluorescence polarization, single concentration, SCF-Nedd8OG substrate; shares compounds with CSN inh; Csn5 deneddylation of SCF-Nedd8OG, 90 min; inhibition, % at 16.6 µM; actives 62% (n = 540); AID 720654, 2013; in the data active means inhibition above about 50%;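 further: 0% = DMSO with enzyme and 100% = no enzyme wells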
MMP-2 counter-2 – MMP-2 protease inhibition counter-screen, confirmation, counter-screen for CSN deneddylation inhibitor project, biochemical, fluorescence, single concentration. shares compounds with CSN inh. recombinant MMP-2, FRET substrate fluorescence, 60 min. inhibition, % at 16.6 µM. actives 33% (n = 540);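 active means corrected plate-normalized z-score of 5 or more, or -5 or less, or inhibition of 15% or more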;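 further: plate controls were DMSO wells with enzyme for no effect and buffer wells lacking MMP-2 for full effect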
Thrombin counter – counter-screen for CSN deneddylation inhibitors: bovine thrombin inhibition; bovine thrombin cleavage of Ub4-pepOG, fluorescence polarization; actives 49% (n = 540); shares compounds with CSN inh; inhibition, % at 16.6 µM; AID 720656;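 active means inhibition at or above a set limit, with a fluorescence interference ratio between 0.5 and a set maximum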
HNF4a DNA conf – change in HNF4A binding to DNA, retest, confirmation, biochemical, fluorescence polarization, FITC-DNA | shares compounds with HNF4A DNA FP | 1 h | activity change, % at 12.5 µM | actives 99% (n = 210); call rule not given here
Starred values were filed as active, the others as inactive; . = no result given. Unless noted, no stated cut-off is given here; in the data, active means inhibition above about 40%; inactive means the rest.

SMILES | HNF4A DNA FP | Rpn11 block | SENP1 inh | TPT1 inhibitor | ATG4B inh | CSN inh | TPT1 inh confirm | RNase T1 inh | Rpn11 confirm | MMP-2 counter-1 | Thrombin inh | HNF4a DNA conf | others
O=C(/C=C\Nc1ccc2c(c1)OCO2)c1ccc(Cl)s1 | 88.0* | 35.8* | 0.2 | 24.7* | 3.0 | 21.1 | 39.4* | 49.5* | 37.9 | 32.9 | -8.4 | 61.3*
O=C(CSc1ncnc2scc(-c3ccccc3)c12)N1CCN(Cc2ccc3c(c2)OCO3)CC1 | 45.7* | 50.0* | -2.1 | 41.3* | 14.5 | 13.1 | 65.8* | 77.4* | 34.1 | 18.9 | 20.9 | 36.7*
CC1(C)OC(=O)C2=C(C[C@@H](CCOCc3ccccc3)O[C@H]2c2ccc(F)cc2)O1 | -3.8 | -1.7 | -1.3 | . | . | -1.7 | . | . | . | . | . | .
Cc1cc(Oc2ccc(=O)n(C)n2)nc(SCc2ccccc2)n1 | 0.0 | -4.6 | 1.6 | 3.4 | -5.9 | 0.6 | . | . | . | . | . | .
O=Cc1sc(Nc2ccccc2)nc1Cl | 37.1* | 75.7* | -27.5 | 75.7* | 3.9 | 24.7 | 74.3* | 85.7* | 60.4* | 4.7 | 30.2 | 59.0*
CN(C)c1ccc(/C=C2\SC(N3CCCCC3)=NC2=O)cc1 | 118.5 | . | -22.5 | 106.0* | -1.9 | 83.7* | 115.7* | 116.2* | . | . | . | . | CSN deneddyl val=63.2*;MMP-2 counter-2=1.5;Thrombin counter=78.3*
Cc1cc(Br)ccc1SCC(=O)OCC(O)=C(C#N)c1nc2ccccc2[nH]1 | 18.7 | 38.0 | -35.3 | . | -2.7 | 17.6 | . | . | . | . | . | .
Fc1ccc(-c2csc(=S)[nH]2)cc1 | -1.3 | -1.1 | 2.2 | 0.3 | 0.3 | -5.1 | . | . | . | . | . | .
COc1ccc(/C=C(\C#N)c2nc3ccccc3[nH]2)cc1O | 3.0 | -1.3 | -71.8 | . | -9.8 | 2.9 | . | . | . | . | . | .
COc1ccccc1Nc1nc(Cl)c(C=O)s1 | 49.5* | . | -38.0 | 45.0* | -6.3 | 37.5* | 70.3* | 83.0* | . | . | . | 88.8*
O=C(CNC(=O)c1cccc(-n2cnnn2)c1)Nc1ccc(F)c(F)c1 | 5.3 | -25.3 | -0.4 | . | 5.4 | -4.4 | . | . | . | . | . | .
O=C(N/N=C/C1=C(N2CCOCC2)C(=C\c2ccccc2)/CC1)Nc1ccccc1 | 3.3 | 18.9 | 1.4 | -1.2 | 5.0 | -0.2 | . | . | . | . | . | .
CSc1nnc(C)c(/C=C/Nc2ccc(C)cc2)n1 | 53.4* | . | -16.0 | 156.2* | -11.0 | 27.6 | 133.9* | 128.1* | . | . | . | 87.8*
O=C1/C(=C/C=C/c2ccco2)SC(=S)N1c1ccc(O)cc1 | -2.9 | 94.6* | 6.3 | 27.6* | 29.8 | 57.2* | 49.7* | 56.5* | . | . | . | . | CSN deneddyl val=63.8*;MMP-2 counter-2=31.2*;Thrombin counter=42.2*
COc1cc(/C=C2\Oc3cc(O)ccc3C2=O)ccc1O | 33.5 | . | -20.6 | 46.9* | 5.3 | 40.1* | 51.0* | 59.3* | . | . | . | . | CSN deneddyl val=98.1*;MMP-2 counter-2=-7.2;Thrombin counter=28.8*
CN(C)c1ccc(/C=C/C=C2/SC(=S)N(c3ccccc3)C2=O)cc1 | 57.4* | 69.5* | 72.5* | 104.1* | -5.0 | 37.7* | 70.6* | 80.9* | 49.4* | -30.6 | 36.8 | . | CSN deneddyl val=66.7*;MMP-2 counter-2=-10.1;Thrombin counter=35.4*
COC(=O)c1cccc(Cn2c(Cl)c(/C=N/NC(=O)c3ccco3)sc2=O)c1 | 8.3 | 7.4 | -14.7 | 11.2 | -5.2 | 1.7 | . | . | . | . | . | .
O=C(CCN1C(=O)/C(=C/c2ccccc2)SC1=S)Nc1ccccn1 | 2.5 | 5.1 | 2.3 | -0.5 | 19.9 | -5.4 | . | . | . | . | . | .
CCC(=O)Nc1ccc(C(=O)CN2C(=O)NC3(CCCCCC3)C2=O)cc1 | 8.8 | 5.4 | -7.5 | . | -5.5 | -1.1 | . | . | . | . | . | .
CSc1nc(N(C)CCO)c2sc3nc(-c4ccco4)c4c(c3c2n1)CCC4 | -17.2 | -15.9 | 2.4 | 1.1 | 11.3 | 14.5 | . | . | . | . | . | .
CN(C)c1ccc(/C=C/c2ccc3ccccc3n2)cc1 | 79.0 | . | -26.5 | 60.1* | -4.7 | 50.1* | 60.5* | 69.7* | . | . | . | . | CSN deneddyl val=87.8*;MMP-2 counter-2=-20.1;Thrombin counter=17.1*
COc1cc(/C=C(/C#N)c2nc3ccccc3c(=O)[nH]2)ccc1O | 46.5* | 140.5* | -27.8 | 102.0* | 1.5 | 80.4* | 126.4* | 124.4* | 39.8 | 11.6 | 4.6 | 57.9*
CN1C(=O)/C(=C/C=C2/CCCN2C)N(C)C1=S | 45.6* | 46.7* | -31.1 | 40.5* | 5.3 | -4.0 | 89.8* | 102.5* | 56.0* | -34.2 | 37.0 | 82.0*
